Screens (PubChem)
S100A4 inh HTS: blocks human S100A4 binding to myosin IIA peptide | inhibition, % at 10.7 µM | S100A4/TAMRA-MyoIIA peptide fluorescence polarization | 360,000 tested, 0.14% active;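 active = mean inhibition of at least 70% across replicates, with every replicate also reaching that level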
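Material: human S100A4 monomer with TAMRA-labelled myosin IIA peptide; buffer or medium: HEPES pH 7.2 with CaCl2, KCl, NaCl, DTT, Triton; compound dosing: one concentration per compound; schedule: 5 min incubation before reading; benchmarks: neutral control DMSO, positive control TFP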
MLL AF4-AF9 inh: MLL-AF4/AF9 protein interaction inhibition. AID 651704. 350,000 tested, 0.47% active. AlphaScreen, biotin-AF4 peptide binding to FLAG-AF9. P42568. inhibition, % at 10 µM;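 active = every replicate reaching a set inhibition limit, whatever the replicate mean, cut at about 25% in these data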;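 also: 0% = plate neutral control median and 100% = total signal loss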
RAD52 inh: inhibitors of human RAD52 DNA annealing. recombinant RAD52 DNA annealing, FRET fluorescence. 360,000 tested, 0.46% active. inhibition, % at 18.7 µM;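 active = every replicate showing at least 50% inhibition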
RAD54 branch: blocks human RAD54 Holliday junction branch migration | Q92698 | FAM/BHQ fluorescence | inhibition, % at 10.4 µM | 360,000 tested, 0.14% active | AID 602329;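 active = mean normalized replicate activity at least 40 and at least half of replicates scoring 40 or more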;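 also: 0% = median of neutral control wells and 100% = median of positive control wells; inhibitors cause a drop in the FAM fluorescence signal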
Target sequence (Q92698 whole entry, looked up): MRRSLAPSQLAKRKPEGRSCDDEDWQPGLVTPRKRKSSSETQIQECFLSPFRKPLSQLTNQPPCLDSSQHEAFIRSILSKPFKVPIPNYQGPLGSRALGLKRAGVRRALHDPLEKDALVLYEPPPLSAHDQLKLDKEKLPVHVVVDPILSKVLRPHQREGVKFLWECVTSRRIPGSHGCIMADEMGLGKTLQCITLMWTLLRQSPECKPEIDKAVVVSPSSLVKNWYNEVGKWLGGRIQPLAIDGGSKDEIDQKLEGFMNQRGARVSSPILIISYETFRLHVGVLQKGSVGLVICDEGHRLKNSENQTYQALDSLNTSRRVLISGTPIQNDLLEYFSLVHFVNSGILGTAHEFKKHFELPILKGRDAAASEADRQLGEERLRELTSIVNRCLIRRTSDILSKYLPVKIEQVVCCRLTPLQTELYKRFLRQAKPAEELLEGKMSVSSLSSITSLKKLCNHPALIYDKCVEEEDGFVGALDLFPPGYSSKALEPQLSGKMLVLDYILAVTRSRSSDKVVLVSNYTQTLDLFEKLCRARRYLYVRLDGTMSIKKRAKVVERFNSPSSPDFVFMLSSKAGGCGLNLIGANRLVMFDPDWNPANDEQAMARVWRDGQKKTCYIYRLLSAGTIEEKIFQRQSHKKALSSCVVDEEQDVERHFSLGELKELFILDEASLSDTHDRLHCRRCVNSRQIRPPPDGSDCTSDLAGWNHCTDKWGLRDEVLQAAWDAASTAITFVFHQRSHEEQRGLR
dFosB act: enhances mouse delta FosB homodimer DNA binding | purified delta FosB, TAMRA-CDK5 oligo fluorescence polarization; percent of positive-control signal above neutral wells | activation, % at 25 µM | 340,000 tested, 0.99% active | AID 493131;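 active = mean activation above about 17%, with every replicate also reaching it, limit read from the data, passing the limit was not always enough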
RAD52 DNA ctr: binds DNA, flagging false RAD52 inhibitor hits; shares compounds with RAD52 inh; Salmon sperm DNA/acridine orange FP displacement, DNA binding; AC50, µM; 1,000 tested, 8% active;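 active = fitted half-maximal concentration for signal loss at or below twice the highest dose tested, in every separate run, actives reach about 64 µM in these data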
Active calls of the source: *; i = inactive; ? = inconclusive; / = no result shown. Sampled rows, rich in hits. Any-hit rate of the full collection: about 1.5%.

SMILES	S100A4 inh HTS	MLL AF4-AF9 inh	RAD52 inh	RAD54 branch	dFosB act	RAD52 DNA ctr
COc1ccc(-c2nc(NCCCN(C)C)c3ccccc3n2)cc1	-5	-12	87*	90*	-9	i
OCCN1CCN(CC/C=C2/c3ccccc3Sc3ccc(C(F)(F)F)cc32)CC1	-13	27*	58*	8	?	i
CC(C)C[C@H]1CNC(=S)N1C[C@H]1CCCN1C[C@H](CC(C)C)N1C[C@H](Cc2ccc(O)cc2)N(CC2CCCCCC2)C1=S	1	7	-8	-1	/	/
C[C@@H](c1ccccc1)N1C[C@H](COCc2ccccc2)Oc2cc(N3CC[C@H](N(C)C)C3)ccc2S1(=O)=O	-5	26*	52*	/	/	i
C/C=C/c1cccc(-c2nc(C(=O)N(C)C)cc3c2[C@H](CCO)N([S@@](=O)C(C)(C)C)C3)c1	5	-9	-66	-18	/	/
C#CCOCCOCCOCCNc1nc(N2CCN(C(=O)[C@H](CC(N)=O)n3cc([C@@H](N)CC(N)=O)nn3)CC2)nc(N2CCN(C(=O)[C@H](CC(N)=O)n3cc([C@@H](N)CC(N)=O)nn3)CC2)n1	1	/	-6	-35	6	/
CC(C)NC(=O)N(C)C[C@H]1Oc2ccc(NC(=O)Cc3cn(C)c4ccccc34)cc2C(=O)N([C@H](C)CO)C[C@H]1C	-8	-10	19	-29	/	/
COc1cccc(NC(=O)Nc2ccc3c(c2)C(=O)N(C)C[C@H](OC)[C@H](C)CN(CC2CC2)[C@@H](C)CO3)c1	-4	7	45	-10	/	/
CCOC(=O)c1cc(NC(=O)N(C(C)C)C2CCCCC2)c(C)nc1C	6	-5	96*	-10	-1	i
Cc1c(CCOC(=O)c2ccc(Cl)cc2Cl)sc[n+]1CC(=O)c1ccc(Br)cc1	-4	13	37	30	3	i
O=C(N/N=C/c1cccc([N+](=O)[O-])c1)c1cc[n+](CCO)cc1	4	7	82*	18	-6	i
CO[C@H]1CN(C)C(=O)c2cc(NC(=O)c3ccccc3F)ccc2OC[C@H](C)N(C(C)=O)C[C@@H]1C	4	2	-13	7	/	/
Cc1sc2nc(CN3CCCCC3)nc(Nc3ccc4c(c3)OCCO4)c2c1C	-4	7	72*	/	2	i
C[C@H]1CCCCO[C@@H](CN(C)Cc2ccncc2)[C@@H](C)CN([C@@H](C)CO)C(=O)c2cc(NC(=O)c3ccncc3)ccc2O1	-1	-4	-9	1	/	/
O=C(C1CCCC1)N1[C@H](CO)[C@H]2c3ccccc3N(S(=O)(=O)c3ccc(F)cc3)C[C@H]21	8	1	-19	-4	/	/
CN(C)c1ccc(C=c2c3ccccc3n3c2c2c([n+]3C)CCCC2)cc1	-6	37*	89*	/	86*	6.9µM*
COc1ccc(S(=O)(=O)N(C)C[C@@H]2Oc3ccc(NC(=O)C4CCCCC4)cc3CC(=O)N([C@@H](C)CO)C[C@@H]2C)cc1	6	0	-11	0	/	/
CN1CCN(CCCNC(=O)c2ccc(/C=C3\Oc4ccccc4N(Cc4ccccc4F)C3=O)cc2)CC1	-6	3	96*	31	-332	i
CCC(=O)N1C[C@H](C)[C@@H](OC)CN(C)C(=O)c2cc(NC(=O)c3ccc(F)cc3)ccc2OC[C@@H]1C	1	2	13	-5	/	/
O=C(C[C@H]1CC[C@@H](NS(=O)(=O)c2ccccc2)[C@@H](CO)O1)N1CCN(c2ccccc2)CC1	-4	-5	-10	/	/	/
Cc1cccc(C(=O)Nc2ccc(C(=O)N/N=C/c3cccnc3)cc2)c1	1	1	-10	-4	-4	/
CCCC(=O)N1CC2(CN(C(=O)C3CCC3)C2)c2c(n(C)c3cc(OC)ccc23)[C@@H]1CO	4	2	-7	/	/	/
COc1ccc2c3c([nH]c2c1)[C@@H](CO)N(C(=O)Cc1ccccc1)CC31CN(C(=O)Nc2ccccc2F)C1	-11	-2	-10	/	/	/
NNC(=O)c1ccc(CSc2cccc3cccnc23)cc1	-8	4	3	-7	-2	/
